From PubChem
Dyrk1A ADPGlo: blocks rat Dyrk1A kinase activity; 310,000 tested, 0.43% active; inhibition, % at 12.5 µM; AID 504441; ADP-Glo luminescence, NFATc1 peptide; Q63470
SR-BI DiI inh: inhibitors of mouse SR-BI mediated HDL lipid uptake. Q61009. ldlA[mSR-BI] CHO cells, DiI-HDL uptake fluorescence, 3 h. inhibition, % at 12.5 µM. 320,000 tested, 0.96% active;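 active = mean replicate inhibition of at least 70% and a set share of replicates each scoring 70 or more; inconclusive = meets just one of the two criteria; inactive = fails both criteria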
CDK5 inh: inhibitors of human CDK5/p35 kinase | Recombinant CDK5/p35, ADP-Glo luminescence, 60 min | inhibition, % at 10 µM | 330,000 tested, 0.01% active | AID 488839;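 active = highest replicate inhibition of at least 50% and at least 75% of replicates reaching 50%; inconclusive = only one of the two criteria met; inactive = both criteria failed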
Target sequence (Q00535 whole entry, looked up): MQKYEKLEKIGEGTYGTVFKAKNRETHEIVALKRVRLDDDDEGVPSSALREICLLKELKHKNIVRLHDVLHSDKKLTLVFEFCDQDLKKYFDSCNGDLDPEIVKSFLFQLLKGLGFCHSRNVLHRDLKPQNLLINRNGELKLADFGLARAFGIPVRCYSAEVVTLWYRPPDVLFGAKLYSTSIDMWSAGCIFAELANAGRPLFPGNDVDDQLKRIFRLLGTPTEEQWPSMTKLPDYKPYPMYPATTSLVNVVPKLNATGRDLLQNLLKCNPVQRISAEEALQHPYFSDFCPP
Target sequence (Q15078 whole entry, looked up): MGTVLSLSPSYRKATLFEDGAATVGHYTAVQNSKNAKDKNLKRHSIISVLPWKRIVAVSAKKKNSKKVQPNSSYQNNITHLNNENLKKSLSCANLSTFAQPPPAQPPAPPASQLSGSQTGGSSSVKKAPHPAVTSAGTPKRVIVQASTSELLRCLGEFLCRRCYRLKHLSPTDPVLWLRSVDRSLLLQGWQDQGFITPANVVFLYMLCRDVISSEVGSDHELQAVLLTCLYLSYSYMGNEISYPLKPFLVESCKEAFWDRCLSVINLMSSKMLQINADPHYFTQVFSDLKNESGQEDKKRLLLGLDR
dFosB act-1: mouse delta FosB homodimer activation; 340,000 tested, 0.99% active; P13346; purified delta FosB, TAMRA-CDK5 oligo fluorescence polarization; percent of positive-control signal above neutral wells; activation, % at 25 µM;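 active = mean activation above about 17%, with every replicate also reaching it, limit read from the data, passing the limit was not always enough; inconclusive = only one of the two conditions met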
SR-BI DiI-HDL act: SR-BI HDL lipid transfer activation; CHO ldlA[mSR-BI] cells, DiI-HDL uptake fluorescence, 3 h; 100 = double the neutral-control signal; activation, % at 12.5 µM; 320,000 tested, 0.096% active;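 active = mean replicate activation of at least 60% and every replicate at or above 60%; inconclusive = mean or all-replicate condition met, but not both; inactive = mean below 60% and not all replicates reaching 60%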
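System: LDL receptor-deficient CHO ldlA cells overexpressing murine SR-BI | Timing: 3 h uptake period with compound, 37 °C | Medium: HEPES-buffered (25 mM, pH 7.4) F12 plus 0.5% BSA | Dosing: Single-point compound dose | Signal: Bottom-read fluorescence, 550/595 nm | Read-out: Retained DiI signal reflecting DiI-HDL uptake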
NSD2 inh: NSD2 (human) methyltransferase inhibition. O96028. NSD2 peptide methylation, AlphaScreen, 120 min. inhibition, % at 12.5 µM. 310,000 tested, 0.54% active. AID 743445
dFosB act-2: activators of mouse delta FosB homodimer DNA binding; AID 588690; shares compounds with dFosB act-1; activation, % at 24.9 µM; 2,400 tested, under 10 active; purified delta FosB, TAMRA-CDK5 oligo fluorescence polarization; normalised: neutral wells 0, positive control 100;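 active = highest replicate activation at or above 34% and every replicate reaching that threshold; inconclusive = meets only one of the two criteria; inactive = meets neither criterion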;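 also: higher polarization means more probe DNA bound by delta FosB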
Dyrk1A artifact: ADP-Glo luciferase interference, Dyrk1A counter-screen | ADP-Glo luciferase artifact assay, no Dyrk1A, luminescence | 1,300 tested, under 10 active | AC50, µM (series often up to 12 µM) | shares compounds with Dyrk1A ADPGlo;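 active = fitted half-maximal dose AC50 no more than ten times the top valid tested dose, with luminescence dropping as dose rises; inconclusive = poor fit, or flat fit with 30 to 70% inhibition; inactive = the rest, signal increases included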
AlphaScreen art: AlphaScreen assay artifact in NSD2 counter-screen | 1,500 tested, 9.4% active | shares compounds with NSD2 inh | AlphaScreen artifact counterscreen, preloaded methylated H4 peptide | AC35, µM (series often up to 10 µM) | AID 1053174; call rule not given here
Each line names hits and unclear results; the compound was inactive in the other large screens (follow-up assays come after a bar, where shown). In the library only some 2.5% were active in any assay of this set; here they are far more common. Rule as the data show it, unless noted: active = inhibition above about 50%; inactive = the rest.

NC(=O)COc1ccc(/C=C2\C(=O)ON=C2c2ccccc2)cc1	none (no result: Dyrk1A ADPGlo)
CC(/C=C1\SC(=O)N(CC(=O)Nc2cccc(O)c2)C1=O)=C\c1ccccc1	dFosB act-1 24.2 | dFosB act-2 inactive
O=c1oc(-c2ccc(O)c(O)c2)cc2cc(O)cc(O)c12	Dyrk1A ADPGlo 73.2 (no result: NSD2 inh) | Dyrk1A artifact inactive
O=C(O)COc1ccc(/C=C/c2ccc3cccc([N+](=O)[O-])c3n2)cc1	Dyrk1A ADPGlo 66 | Dyrk1A artifact inactive
O=c1c(O)c(-c2ccc(O)c(O)c2)oc2cc(O)ccc12	Dyrk1A ADPGlo 87.7 (no result: NSD2 inh) | Dyrk1A artifact inactive
COc1ccc(NC(=O)CCC(=O)Nc2nnc(C3CCCCC3)s2)c(OC)c1	none
O=C(O)C1CC2CCC1CC2 (stereo unspecified)	none
CN(C)S(=O)(=O)c1cccc(NC(=S)Nc2cccc3cnccc23)c1	Dyrk1A ADPGlo 55.8 (no result: NSD2 inh) | Dyrk1A artifact inactive
CCNC1CCC(Nc2ccnc3cc(Cl)ccc23)CC1 (stereo unspecified)	dFosB act-1 20.0, NSD2 inh 89.0 | dFosB act-2 inactive | AlphaScreen art inactive
NC1=NC2OC(CO)C(O)C2O1 (stereo unspecified)	none (no result: Dyrk1A ADPGlo, SR-BI DiI inh, CDK5 inh, dFosB act-1, SR-BI DiI-HDL act)
O=C(CCCN1C(=O)/C(=C\c2cccs2)SC1=S)Nc1ccc(O)cc1C(=O)O	none
O=C(Cc1csc(Nc2nc(=S)[nH]c3ccccc23)n1)NCCCN1CCN(c2ccccc2F)CC1	dFosB act-1 20.4 | dFosB act-2 inactive
CC(C)Cn1c(N)c(/C=N/NC(=O)c2ccc(Cl)cc2)c(=O)n(C)c1=O	dFosB act-1 18.8 (no result: SR-BI DiI inh, SR-BI DiI-HDL act) | dFosB act-2 inactive
O=c1c2c(O)cc(O)cc2oc2c(O)ccc(O[C@H]3O[C@@H](CO)[C@H](O)[C@@H](O)[C@@H]3O)c12	Dyrk1A ADPGlo 73.0, dFosB act-1 17.2 (no result: NSD2 inh) | dFosB act-2 inactive | Dyrk1A artifact inactive
Cc1ccc(-n2nc3c(=O)n(CC(=O)NCc4ccccc4)nc(C)c3c2C)cc1	dFosB act-1 20.8, NSD2 inh 79.7 | dFosB act-2 inactive | AlphaScreen art inactive
CSc1ccccc1NC(=O)C(C)N(C)CC(=O)N1CCN(Cc2ccccc2)CC1 (stereo unspecified)	none (no result: Dyrk1A ADPGlo)
Cc1ccc(Cn2c(CCNc3nc(-c4ccc(C)cc4)cs3)nc3cc(C(=O)NCCCO)ccc32)cc1	dFosB act-1 23 (no result: NSD2 inh) | dFosB act-2 inactive
COc1ccc(/C=N/NC(=O)c2cc(Br)ccc2O)cc1Cn1cc(Cl)cn1	none
COc1ccc(NC(=O)Cn2nnc(C(=O)NCc3ccccc3)c2N)cc1Cl	none
O=C(NCC(=O)N1CCCC(C(F)(F)F)C1)c1ccc(Br)o1 (stereo unspecified)	none
Cc1ccc(/C=c2\sc3n(c2=O)CN(c2ccc(Br)cc2)CN=3)o1	Dyrk1A ADPGlo 62 (no result: NSD2 inh) | Dyrk1A artifact inactive
COc1cc(/C=N/Nc2nc(Nc3ccccc3)nc(N3CCOCC3)n2)ccc1OC(=O)c1ccco1	SR-BI DiI inh 73, dFosB act-1 54 (no result: NSD2 inh) | dFosB act-2 inactive
COc1ccc(S(=O)(=O)N2CCOCC2)cc1NC(=O)c1cccc2c(=O)c(C)c(-c3ccccc3)oc12	dFosB act-1 45.5 | dFosB act-2 inactive
O=c1c(O)c(-c2ccc(O)cc2)oc2cc(O)cc(O)c12	Dyrk1A ADPGlo 59.0 (no result: NSD2 inh) | Dyrk1A artifact inactive
COc1ccc(CSc2nnc(SCC(=O)Nc3ccc4c(c3)OCO4)s2)cc1	none (no result: Dyrk1A ADPGlo, SR-BI DiI inh, CDK5 inh, dFosB act-1, SR-BI DiI-HDL act)
COC(=O)CNc1nc(-c2ccncc2)nc2ccccc12	none
COc1ccc(-n2nnnc2SCC(=O)c2ccc3c(c2)OCCO3)cc1	dFosB act-1 22.6, NSD2 inh 97.9 | dFosB act-2 inactive | AlphaScreen art inactive
O=[N+]([O-])c1ccccc1S(=O)(=O)Nc1cccc(S(=O)(=O)N2CCCC2)c1	none
O=C(CNC(=O)c1ccc(-c2ccccc2)cc1)Nc1ccc(S(=O)(=O)Nc2ncccn2)cc1	dFosB act-1 24.5 (no result: SR-BI DiI inh, SR-BI DiI-HDL act) | dFosB act-2 inactive
COc1ccc(-c2cc(C(=O)Nc3ccc(C(N)=O)cc3)c3ccccc3n2)cc1	dFosB act-1 37 (no result: SR-BI DiI inh, SR-BI DiI-HDL act) | dFosB act-2 inactive
CSC1=NSC2=NC(=O)/C(=C/c3coc4ccc(O)cc4c3=O)C(=N)N12	Dyrk1A ADPGlo 87 (no result: NSD2 inh) | Dyrk1A artifact inactive
O=C(Nc1cccc(-c2cn3cccnc3n2)c1)c1ccco1	none (no result: SR-BI DiI inh, SR-BI DiI-HDL act)
N#C/C(=C/c1ccc(O)c([N+](=O)[O-])c1)C(=O)Nc1ccccc1	Dyrk1A ADPGlo 81 | Dyrk1A artifact inactive
Cc1ccc2nc(/C(C#N)=C\c3ccc(Oc4ccc(C(F)(F)F)cc4[N+](=O)[O-])cc3)[nH]c2c1	none
COc1ccc(/C=C/C(=O)Oc2ccc(/C=N/NC(=O)c3ccncc3)cc2)cc1	dFosB act-1 22 (no result: SR-BI DiI inh, SR-BI DiI-HDL act) | dFosB act-2 inactive
CCc1nc2ccccc2c(C(=O)OCc2nc3ccccc3c(=O)[nH]2)c1C	none (no result: Dyrk1A ADPGlo)
O=C(Nc1cc(-c2ccccc2)nn1-c1c(Cl)cccc1Cl)c1ccc(F)cc1	none (no result: NSD2 inh)
COc1ccc2c(C#CCCO)c(-c3ccc(S(C)(=O)=O)cc3)sc2c1	Dyrk1A ADPGlo 56, SR-BI DiI inh 83 (no result: NSD2 inh) | Dyrk1A artifact inactive
O=C(NC1CCCCC1)c1cc(-c2ccccc2O)on1	none (no result: NSD2 inh)
COc1ccc(CNCC(O)(c2ccc(Cl)cc2)c2ccc(Cl)cc2)cc1OC	none
COc1ccc2nc(NC(=O)CC3Oc4ccccc4NC3=O)sc2c1 (stereo unspecified)	none (no result: SR-BI DiI inh, SR-BI DiI-HDL act)
Cc1ccc(OC(C)C(=O)N(C)c2ccccc2)c([N+](=O)[O-])n1 (stereo unspecified)	none (no result: Dyrk1A ADPGlo)
Cc1cnc(NC(=O)CCNC(=O)c2ccc([N+](=O)[O-])cc2)s1	none
COC(=O)c1ccccc1NC(=O)CCn1c(=O)oc2ccccc21	none
O=C(Nc1cccc(-c2cn3cccnc3n2)c1)c1ccc(Br)o1	Dyrk1A ADPGlo 51.0, dFosB act-1 18.8 (no result: NSD2 inh) | dFosB act-2 inactive | Dyrk1A artifact inactive
CC[C@]12C(=O)N(C)C[C@H]([C@@H]3C(=O)N(C)C(=O)[C@@H]31)N2C(=O)c1ccc(C)cc1	none (no result: NSD2 inh)
Nc1ncnc(N)c1N=Nc1ccccc1	Dyrk1A ADPGlo 54.4 | Dyrk1A artifact inactive
Cc1nonc1CC(=O)NC1CCCc2c1cnn2-c1ccc(F)cc1F (stereo unspecified)	none (no result: Dyrk1A ADPGlo, CDK5 inh)
CC1CCc2nc(NC(=O)CN3CCN(Cc4ccc5c(c4)OCO5)CC3)sc2C1 (stereo unspecified)	Dyrk1A ADPGlo 55 | Dyrk1A artifact inactive
CCOc1cc2[nH]c(=S)n(Cc3ccc(C(=O)NCCCN4CCOCC4)cc3)c(=O)c2cc1OCC	none
CCOc1cc2[nH]c(=S)n(CCc3ccc(OC)c(OC)c3)c(=O)c2cc1OCC	none
COc1ccc(CCCNC(=O)C2(C)Cc3c(-c4ccc(NC(C)=O)cc4)ccnc3O2)cc1 (stereo unspecified)	none (no result: Dyrk1A ADPGlo, SR-BI DiI inh, CDK5 inh, dFosB act-1, SR-BI DiI-HDL act)
CCOc1cc(Br)c(C(C)NC(=O)c2cccnc2)cc1OCC (stereo unspecified)	none (no result: Dyrk1A ADPGlo, SR-BI DiI inh, CDK5 inh, dFosB act-1, SR-BI DiI-HDL act)
COc1ccc(-c2cc(=O)oc3cc(OCC(=O)Nc4ccc(CCO)cc4)ccc23)cc1	dFosB act-1 21.9 | dFosB act-2 inactive
